MrgX1 antag: antagonists of human MrgX1 receptor, primary screen, HEK293 cells, Fluo-4 calcium flux | Mas-related G-protein coupled receptor member X1 (Homo sapiens), Q96LB2 | BAM8-22 antagonism; active compounds read low | B-score at 10 µM | actives 1.3% (n = 310,000) | AID 588676, 2011;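 active means calcium-response B-score plate-corrected more than 3 library SD below zero, starting fluorescence within 5 deviations, no agonist response on first addition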;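 further: peak minus trough fluorescence over baseline after final BAM8-22 challenge near maximal dose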
RGS4 block: RGS4 inhibitors, primary screen, cell-based, HEK293 M3R inducible RGS4, calcium flux; Fluo-4 calcium flux; active compounds read high; triggered by carbachol at its EC20; actives 0.45% (n = 310,000); B-score at 10 µM; AID 463165, 2010; Regulator of G-protein signaling 4 (Homo sapiens), P49798;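 active means B-score, a plate-corrected calcium signal, over three deviations above library mean, with baseline fluorescence within five deviations of library mean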;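 further: RGS4 expression induced by doxycycline in cells with stable M3 receptor; B-score is computed from the integrated fluorescence ratio over baseline after carbachol; higher B-score means a larger calcium signal and so more RGS4 inhibition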
Target sequence (P49798 whole entry, looked up): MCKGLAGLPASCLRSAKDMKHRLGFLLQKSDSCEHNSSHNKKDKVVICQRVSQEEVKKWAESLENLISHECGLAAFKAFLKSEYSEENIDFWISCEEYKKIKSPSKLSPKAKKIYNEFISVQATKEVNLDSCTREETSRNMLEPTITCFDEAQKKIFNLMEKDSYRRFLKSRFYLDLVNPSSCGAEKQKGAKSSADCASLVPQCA
MrgX1 ag: agonists of human MrgX1 receptor, primary screen, HEK293 cells, Fluo-4 calcium flux; Fluo-4 calcium fluorescence, agonist mode; active compounds read high; B-score at 10 µM; actives 0.44% (n = 310,000);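 active means calcium response B-score plate-corrected fluorescence ratio at least 3 library SD, with starting fluorescence B-score inside 5 SD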
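Test system: HEK293 cells stably expressing human MrgX1 receptor; Input: fifteen thousand cells per well; Dosing: compound delivered in addition one of three; Schedule: overnight seeding, then 1 h dark dye loading; Technique: Fluo-4 NW calcium fluorescence; Measure: B-scored fluorescence response ratio; Controls: positive and negative controls per plate.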
RGS4 act: RGS4 potentiators or activators, primary screen, cell-based, HEK293 M3R inducible RGS4, calcium flux; AID 463111, 2010; actives 0.92% (n = 310,000); B-score at 10 µM; carbachol calcium flux Fluo4; active compounds read low;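 active means B-score of the integrated calcium signal more than 4 SD below the library mean, with starting fluorescence not abnormally high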;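 further: negative B-score means reduced calcium response which marks RGS4 activation or potentiation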
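test system = M3R-expressing HEK293 line, RGS4 induced by doxycycline | probe or stimulus = carbachol at ECmax as muscarinic agonist stimulus | timing = dye loading 30 min 37 °C, buffer rest 30 min RT | signal = calcium dye Fluo4 fluorescence | evaluation = B score from integrated fluorescence ratio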
MrgX1 allo act: positive allosteric modulators of MrgX1, primary screen, HEK293 cells, Fluo-4 calcium flux; AID 588675, 2011; FDSS; active compounds read high; actives 0.63% (n = 310,000); B-score at 10 µM; Mas-related G-protein coupled receptor member X1 (Homo sapiens), Q96LB2;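 active means plate-corrected calcium response at least 3 library SD above typical, normal starting fluorescence, not activating the receptor alone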;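 further: compound read alongside a low EC10 to EC30 dose of BAM8-22 agonist; peak minus trough fluorescence over baseline measured at the second addition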
RGS4 inh valid: enhanced carbachol calcium response, M3R/RGS4 cells, RGS4 inhibitor project, cell-based, validation screen, HEK293 M3R/RGS4, calcium flux | shares compounds with RGS4 block | calcium response, % at 10 µM | actives 65% (n = 1,700) | AID 492999, 2010 | carbachol calcium Fluo-4 fluorescence; carbachol added at its EC20; 0 = buffer wells, 100 = carbachol control;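 active means duplicate-averaged calcium response above the buffer-only control mean plus 5 SD of those controls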;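 further: integrated fluorescence ratio F max minus min over baseline F0; higher response in RGS4-induced cells means RGS4 inhibition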
RGS4 uninduced: carbachol calcium response in non-induced M3R cells, confirmation, counter-screen for RGS4 inhibitor project, cell-based, HEK293 M3R. shares compounds with RGS4 block. carbachol calcium Fluo-4; submaximal (EC20) carbachol stimulus; buffer wells 0%, carbachol control wells 100%. activity (percent), % at 10 µM. actives 20% (n = 1,900); call rule not given here;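 further: RGS4 induction absent so cells express M3R without RGS4; higher means more calcium signal and flags a non-specific hit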
M3R basal Ca ctr: signal in non-induced cells without carbachol, RGS4 inhibitor counter-screen; shares compounds with RGS4 block; actives 22% (n = 1,900); HEK293 M3R/RGS4 non-induced, Fluo-4 calcium, no carbachol; normalised: buffer wells 0%, carbachol wells 100%; calcium response (agonist-mode artifact), % at 10 µM;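 active means duplicate-averaged calcium rise in uninduced cells above buffer wells' mean plus 5 SD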
Active calls of the source: *; i = inactive; nt = no result given. Only some compounds are listed: those with a hit (about 3.5% of all), similar ones and a draw of the others.

SMILES | MrgX1 antag | RGS4 block | MrgX1 ag | RGS4 act | MrgX1 allo act | RGS4 inh valid | RGS4 uninduced | M3R basal Ca ctr
COc1ccc2ccccc2c1/C=N/NC(=O)c1nnn(-c2nonc2N)c1CN(C)C | i | i | i | i | i | nt | nt | nt
C=CCOc1nc2sc(C)c(C)c2c(=O)n1-c1ccccc1 | i | 6* | i | i | i | i | i | i
COc1ccc(NC(=O)CNC(=O)Cc2ccccc2)cc1 | i | i | i | i | i | nt | nt | nt
CC(=O)C1=C(C)OC(N)=C(C#N)C1c1cc2cc(C)c(C)cc2nc1Cl (stereo not drawn) | i | 15* | i | i | i | 5.0%* | i | i
CC(NC(=O)/C(C#N)=C/c1ccc(C(=O)O)cc1)c1ccccc1 (stereo not drawn) | i | 13* | i | i | i | 44%* | 40%* | i
O=C(O)c1ccc(N=Nc2c(-c3ccccc3)[nH]oc2=O)cc1 | i | i | i | i | i | nt | nt | nt
c1ccc(Cn2nnc3ccccc32)cc1 | i | i | i | i | i | nt | nt | nt
COc1ccc(CCC(=O)Nc2ccc(C)c([N+](=O)[O-])c2)cc1 | i | i | i | i | i | nt | nt | nt
NC(=O)CSC1=N/C(=C\c2ccco2)C(=O)N1c1ccc(OC(F)F)cc1 | i | i | i | i | i | nt | nt | nt
COc1cccc(/C=C2/C(=O)NN(c3ccc(F)cc3)C2=O)c1 | i | i | i | i | i | nt | i | i
C=CCSc1nc2ccccc2n1C(=O)/C=C/c1ccc(OC)c(OC)c1 | i | i | i | i | i | nt | i | 12%*
Cc1ccc(C(=O)COC(=O)c2ccc(O)cc2)cc1 | i | i | i | i | i | nt | nt | nt
CCOC(=O)C(C)CC(C)C(=O)N1CCOCCOCCN(C(=O)C(C)CC(C)C(=O)OCC)CCOCC1 (stereo not drawn) | i | i | i | i | i | nt | nt | nt
CCc1ccc2[nH]c(=O)c(CN(Cc3ccccc3)C(=O)Nc3ccccc3OC)cc2c1 | i | i | i | i | i | nt | nt | nt
Cc1cc2cc(C(c3nnnn3Cc3ccco3)N3CCc4ccccc4C3)c(=O)[nH]c2cc1C (stereo not drawn) | i | i | i | i | i | i | i | 39%*
CN(C(=S)NC(=O)c1ccccc1)C1CCCCC1 | i | i | i | i | i | nt | nt | nt
COC(=O)c1[nH]c2ccccc2c1NC(=O)CN1CCCCCC1 | i | i | i | i | i | nt | nt | nt
COc1ccc(-c2csc(NC3OC(=O)c4c3ccc(OC)c4OC)n2)cc1OC (stereo not drawn) | i | 11* | i | i | i | 44%* | i | i
Cc1ccccc1-c1cc(C(=O)NCc2cccc(C(F)(F)F)c2)nn1CC1CC(c2cccc([N+](=O)[O-])c2)=NO1 (stereo not drawn) | i | nt | i | nt | i | nt | nt | nt
O=C1c2[nH]nc(-c3ccccc3O)c2C(c2ccccc2)N1Cc1ccco1 (stereo not drawn) | i | 12* | i | i | i | 6.0%* | i | i
CO/N=C/CC(=O)c1cnc(-c2ccc(Cl)cc2)s1 | i | i | i | i | i | nt | nt | nt
Cc1cc(=O)oc2c(C(=O)/C=C/c3ccccc3)c(O)ccc12 | i | i | i | i | i | nt | nt | nt

Screening data from PubChem BioAssay.
